# PRMT1 FP inh: PRMT1 methyltransferase inhibitors, primary screen, biochemical, fluorescence polarization | AID 652257, 2013 | Protein arginine N-methyltransferase 1 (Homo sapiens), Q99873 | recombinant PRMT1, activity-based probe fluorescence polarization | inhibition, % at 2.79 µM | 370,000 compounds, 1.3% hits;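 active = inhibition above about 21% made by adding two undisclosed values, limit read from the data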
# Target sequence (Q99873 whole entry, looked up): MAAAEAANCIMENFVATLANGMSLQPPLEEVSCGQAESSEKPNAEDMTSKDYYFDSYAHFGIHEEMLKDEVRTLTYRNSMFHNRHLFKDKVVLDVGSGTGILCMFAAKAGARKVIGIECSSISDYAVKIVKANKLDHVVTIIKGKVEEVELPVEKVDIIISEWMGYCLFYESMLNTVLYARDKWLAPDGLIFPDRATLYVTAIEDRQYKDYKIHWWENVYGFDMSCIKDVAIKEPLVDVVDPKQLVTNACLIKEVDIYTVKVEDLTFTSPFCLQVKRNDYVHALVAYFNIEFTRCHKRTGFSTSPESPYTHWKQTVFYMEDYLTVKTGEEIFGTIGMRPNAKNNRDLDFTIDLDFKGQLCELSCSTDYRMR
# TCR CD3 inh: inhibitors of human TCR-CD3 interaction, primary screen, biochemical, fluorescence, TAMRA-labeled TCR probe | T-cell receptor (TCR) | inhibition, % at 9.4 µM | 360,000 compounds, 0.37% hits; in the data active = inhibition above about 19%;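 note: recombinant mutant TCR 2C K166C tagged with TAMRA read by polarization; 0% = receptor in buffer alone and 100% = receptor with positive control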
# rCAG RNA binder: binders of r(CAG) RNA repeats, primary screen, biochemical, fluorescence; r(CAG) RNA repeat, TO-PRO-1 dye displacement fluorescence; 370,000 compounds, 1.3% hits; inhibition, % at 3 µM; AID 651821, 2012;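 active = inhibition above the plate cutoff, the mean of all test compounds on that plate plus 3 SD, cut at about 35% in these data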;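 note: 0% = DMSO alone and 100% = 100 µM mitoxantrone as full dye displacement; higher means more dye released from RNA so lower well fluorescence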
# SIAE inh: human SIAE inhibitors, primary screen, biochemical, fluorescence polarization, FP-Rh probe, 1536-well HTS. AID 1053197, 2014. 370,000 compounds, 0.69% hits. Sialate O-acetylesterase (Homo sapiens), Q9HAT2. inhibition, % at 9.66 µM. SIAE FP-Rh probe binding;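 active = inhibition above a cutoff: mean of compounds within the control limits plus 3 SD of those, cut at about 17% in these data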;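 note: 0% = plate median of compound wells and 100% = probe without SIAE protein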
# HTRA1 inhibitor: HTRA1 serine protease inhibitors, primary screen, biochemical, fluorescence polarization, HTS; 340,000 compounds, 0.5% hits; Q92743; AID 504803, 2011; recombinant HTRA1, FP-rhodamine activity-based probe; inhibition, % at 5.96 µM; in the data active = inhibition above about 36%;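 note: 0% = enzyme with DMSO and 100% = wells lacking enzyme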
# mABHD4 FP: ABHD4 inhibitors, primary screen, biochemical, fluorescence polarization, mouse | (Lyso)-N-acylphosphatidylethanolamine lipase (Mus musculus), Q8VD66 | purified mABHD4, FP-Rh probe fluorescence polarization | 370,000 compounds, 0.54% hits | inhibition, % at 8.92 µM;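 active = inhibition exceeding the mean over every tested compound plus 3 SD, cut at about 30% in these data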;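 note: 0% = plate median of compound wells and 100% = S159A mutant with DMSO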
#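 Test system: mABHD4 protein | Buffer or medium: HEPES pH 7.0 buffer, 150 mM NaCl, 0.01% Pluronic F-127 | Probe or stimulus: FP-Rh fluorescent activity-based probe, added after compound pre-incubation | Timing: Pre-incubation 45 min, probe exposure 60 min, at 25 °C | Technique: Fluorescence polarization, excitation 525 nm, emission 598 nm, BODIPY TMR filters | Repeats: Single well per compound (singlicate)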
# Numbers without * were called inactive; x = no result given. In the library only some 3.5% were active in any assay of this set; here they are far more common.
SMILES,PRMT1 FP inh,TCR CD3 inh,rCAG RNA binder,SIAE inh,HTRA1 inhibitor,mABHD4 FP
CCOC(=O)c1sc(NC(=S)NC(=O)c2ccco2)nc1C,4,-5,8,-6,-3,-2
O=[N+]([O-])c1cccc2[nH]c(CNc3nc(N4CCOCC4)nc4c3ncn4-c3ccsc3)nc12,-4,x,x,-2,x,11
COC(=O)[C@@H](CC(C)C)CP(=O)(OC)[C@@H](C)NC(=O)OCc1ccccc1 (stereo partly drawn),1,x,1,2,x,-3
CC(CCN1CCC(C(O)(c2ccccc2)c2ccccc2)CC1)Oc1cc(F)cc(F)c1 (stereo not drawn),0,x,3,4,x,8
CC(=O)Nc1sc(N/N=C\c2ccc(O)cc2)nc1-c1cccs1,23*,-7,22,0,3,2
COc1cc(NC(=O)Nc2ccc3c(c2)OCO3)cc(OC)c1OC,-4,4,0,4,1,-4
COc1ccc(NC(=O)CSc2nnc(-c3ccccc3C)n2N)cc1,21*,6,1,-5,6,7
COc1cc(CNn2c(C)n[nH]c2=S)cc(Cl)c1OCc1ccccc1,24*,0,8,0,-9,-8
Cc1[nH]c2ccccc2c1/C=N/Nc1cccc(C(=O)O)c1,5,12,21,7,18,34*
COc1ccc(CC(=O)OCC(=O)Nc2ccc3[nH]c(=O)[nH]c3c2)cc1,1,-6,-5,0,2,7
O=C1NN(c2ccccc2)C(=O)/C1=C\c1ccccc1OCC(=O)N1CCOCC1,21*,3,20,9,1,2
CC(C)[C@H](NC(=O)OC(C)(C)C)C(=O)N1CCC(Oc2cccnc2)CC1,-10,x,-2,1,x,8
CCCCc1cc(=O)oc2cc(C)cc(OCC(=O)NC(Cc3ccc(Cl)cc3)C(=O)O)c12 (stereo not drawn),-2,5,40*,-1,-16,-5
O=C(N/N=C/c1ccc(OCc2ccc(F)cc2)cc1)c1ccccc1,-1,6,-2,-2,-10,1
Cc1ccccc1C(=O)N[C@@H](Cc1cccnc1)C(=O)N1CCC[C@H]1C(=O)NCCc1ccccc1Cl,5,-6,-1,0,x,6
CCN(CC(=O)Nc1ccc(NC(C)=O)cc1)C(=O)/C=C/c1ccc(C)o1,24*,6,3,-4,9,1
CC1=C(C)/C(=N\OS(=O)(=O)c2ccc(C)cc2)C=CC1=O,24*,6,2,9,2,8
CCC[C@H]1[C@@H](OC(=O)NCc2ccc(OC)cc2)CC[C@@]23CCCN2C(=O)CCC[C@@H]13,-8,x,x,7,x,-4
C=C(CN(C)C)C(=O)c1ccc(C)cc1C,23*,-2,2,-5,0,5
COc1cc(NC(=O)COC(=O)[C@@H]2CCCN2S(=O)(=O)c2ccc(Cl)cc2)cc(OC)c1OC,2,3,-4,18*,-4,-3
C=CCN1C(=O)/C(=C\c2ccc(OC(=O)c3ccco3)c(OC)c2)SC1=S,5,-12,7,-2,-8,-5
O=C(c1ccccc1)C(Sc1ncn[nH]1)c1ccccc1 (stereo not drawn),23*,-6,1,9,-5,1
COc1ccc(-c2coc3cc(OC(C)=O)ccc3c2=S)cc1,22*,3,13,8,2,-1
COC(=O)[C@]12C[C@H](CC(=O)N3CCSCC3)C(=O)N(Cc3cccc4ccccc34)C1=C[C@H](COCc1ccccc1)O[C@@H]2C,0,x,14,3,x,-9
COc1ccc2c(C)cc(C)nc2n1,2,-5,0,-3,5,0
COC(=O)C1CN(Cc2ccc(OC)cc2)CCS(=O)(=O)N1Cc1cn(Cc2ccccc2)nn1 (stereo not drawn),2,x,0,2,x,3
N#Cc1ccc(C(C(=O)NC2CCCCC2)n2c(=O)c(-c3ccco3)nc3ccccc32)cc1 (stereo not drawn),22*,3,27,-16,x,-3
